Experimental data: PubChem BioAssay AID588744 (Vanderbilt Specialized Chemistry Center, 2011)
pEC50: −log10 of the molar value. Values belong to the compound of their own block, whether it stands above or below them. Calls of active or inactive are those of the source.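 Rule for the calls: active = compounds whose response rose with dose, given a half-maximal potency and peak effect versus acetylcholine; inactive = the rest.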

Target: Muscarinic acetylcholine receptor M1 (Homo sapiens) (UniProt P11229)
Sequence (P11229 whole entry, looked up): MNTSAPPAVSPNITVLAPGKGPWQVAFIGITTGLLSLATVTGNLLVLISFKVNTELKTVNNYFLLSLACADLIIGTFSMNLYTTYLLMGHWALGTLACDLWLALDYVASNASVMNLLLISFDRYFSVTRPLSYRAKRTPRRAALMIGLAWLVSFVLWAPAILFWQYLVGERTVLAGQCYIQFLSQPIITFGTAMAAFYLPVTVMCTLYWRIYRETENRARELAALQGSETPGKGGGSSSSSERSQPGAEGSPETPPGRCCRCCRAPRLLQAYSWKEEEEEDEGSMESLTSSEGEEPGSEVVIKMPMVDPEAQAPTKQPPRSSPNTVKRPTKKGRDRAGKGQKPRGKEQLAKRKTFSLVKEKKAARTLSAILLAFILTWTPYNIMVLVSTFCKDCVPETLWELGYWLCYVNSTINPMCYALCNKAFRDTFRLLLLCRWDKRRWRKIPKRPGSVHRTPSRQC
Experiment: M1 positive allosteric modulation, counter-screen, dose response, counter-screen for M4 PAM project, human, CHO cells, calcium fluorescence (AID 588744)
Conditions: CHO hM1 calcium mobilization, Fluo-4 fluorescence
In short: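 Test system – hM1-expressing CHO cells with Fluo-4 · Benchmarks – 1 mM acetylcholine maximum · Also added – acetylcholine at EC20, then acetylcholine at EC80 · Schedule – 144 s compound preincubation, EC80 ACh 86 s after EC20, 37 °C · Evaluation – % of 1 mM ACh maximum and EC50 · Detection – Fluo-4 calcium fluorescence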

% ACh max response (at 30 µM (top of the series)): inactive
SMILES: Cc1nc2sc(C(=O)NCc3nccs3)c(N)c2c(C)c1Cl

% ACh max response (at 45.3 µM (top of the series)): inactive
SMILES: Cc1nc2sc(C(=O)NCc3cccnc3)c(N)c2c(C)c1Cl

pEC50: 6.01
SMILES: Cc1nc2sc(C(=O)NC3CC3)c(N)c2c(C)c1Cl

% ACh max response (at 30 µM (top of the series)): inactive
SMILES: Cc1nc2sc(C(=O)NCc3ccncn3)c(N)c2c(C)c1Cl

% ACh max response (at 37.4 µM (top of the series)): inactive
SMILES: Cc1nc2sc(C(=O)NCc3ccccc3)c(N)c2c(C)c1Cl

% ACh max response (at 30 µM (top of the series)): inactive
SMILES: Cc1nc2sc(C(=O)NCc3cccc(F)c3F)c(N)c2c(C)c1Cl

% ACh max response (at 36.8 µM (top of the series)): inactive
SMILES: Cc1nc2sc(C(=O)NCc3ccc4c(c3)OCO4)c(N)c2c(C)c1Cl

% ACh max response (at 45.3 µM (top of the series)): inactive
SMILES: Cc1nc2sc(C(=O)NCc3ccncc3)c(N)c2c(C)c1Cl

% ACh max response (at 30 µM (top of the series)): inactive
SMILES: Cc1nc2sc(C(=O)NCCc3ccncc3)c(N)c2c(C)c1Cl
